XiGFP reactiv: activators of inactive X chromosome reactivation, primary screen, imaging, XiGFP fibroblasts, GFP high-content imaging, set 2; XiGFP mouse fibroblasts, % GFP-positive cells imaging, 3 d; cells co-treated with 5-aza-dC sensitizer; scaled so ellipticine positive control = 100%; activation, % at 7.58 µM; hit rate 0.055% among 360,000; AID 743238, 2013;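 active means mean normalized replicate activation at least 10% and every replicate at or above 10%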;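 further: 0% = median of on-plate neutral control wells and 100% = ellipticine 6 µM median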
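material = 68-5-11 XiGFP fibroblast line | medium = DMEM plus 5-aza-dC sensitizer | schedule = 3 days compound exposure | benchmarks = positive control ellipticine, 6 µM final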
E-sel inducer: E-selectin induction in HUVECs, primary screen, imaging, HUVEC, immunofluorescence imaging, single point | activation, % at 7.58 µM | P16581 | normalized: neutral wells 0, TNF-alpha wells 100 | hit rate 0.37% among 260,000 | AID 686992, 2013;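 active means mean E-selectin-positive cell signal at least 10% of the positive control, reached in at least 60% of replicates, without over 20% cell loss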
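Test system: HUVEC; input: 3,000 HUVEC/well; measured by: immunofluorescence imaging; read-out: % PE-positive cells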
rRNA inh HTS: reduced GFP signal of wild-type E. coli, primary screen, bacterial rRNA inhibitor project, GFP/RFP fluorescence, OD600, single point. hit rate 1.6% among 350,000. E. coli WT GFP vs humanized-ribosome RFP mutants, 24 h; hits give low values; DMSO median 0, no signal -100. GFP signal change (wild-type ribosome), % (concentration not given with the values). AID 720706, 2013;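 active means significant combined selectivity score with lowered wild-type GFP, culture density cut under 30%, mutant RFP and density less affected; inactive means any of these conditions unmet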
PglD DTNB: C. jejuni PglD acetyltransferase inhibitors, primary screen, biochemical, DTNB colorimetric, single point | UDP-N-acetylbacillosamine N-acetyltransferase PglD (Campylobacter jejuni) | purified PglD enzyme, DTNB colorimetric CoA detection | hit rate 0.098% among 360,000 | inhibition, % at 12.5 µM; in the data active means inhibition above about 16%, passing the limit was not always enough
RAD52 inh: RAD52 DNA annealing inhibitors, primary screen, biochemical, FRET, single point, set 2; recombinant RAD52 DNA annealing, FRET fluorescence; inhibition, % at 18.7 µM; hit rate 0.46% among 360,000;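 active means every replicate showing at least 50% inhibition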
RAD54 branch: inhibitors of human RAD54 branch migration, primary screen, biochemical, fluorescence, single point; DNA repair and recombination protein RAD54-like (Homo sapiens), Q92698; inhibition, % at 10.4 µM; RAD54 Holliday junction branch migration, FAM/BHQ fluorescence; AID 602329, 2012; hit rate 0.14% among 360,000;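 active means mean normalized replicate activity at least 40 and at least half of replicates scoring 40 or more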;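 further: 0% = median of neutral control wells and 100% = median of positive control wells; inhibitors cause a drop in the FAM fluorescence signal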
Target sequence (Q92698 whole entry, looked up): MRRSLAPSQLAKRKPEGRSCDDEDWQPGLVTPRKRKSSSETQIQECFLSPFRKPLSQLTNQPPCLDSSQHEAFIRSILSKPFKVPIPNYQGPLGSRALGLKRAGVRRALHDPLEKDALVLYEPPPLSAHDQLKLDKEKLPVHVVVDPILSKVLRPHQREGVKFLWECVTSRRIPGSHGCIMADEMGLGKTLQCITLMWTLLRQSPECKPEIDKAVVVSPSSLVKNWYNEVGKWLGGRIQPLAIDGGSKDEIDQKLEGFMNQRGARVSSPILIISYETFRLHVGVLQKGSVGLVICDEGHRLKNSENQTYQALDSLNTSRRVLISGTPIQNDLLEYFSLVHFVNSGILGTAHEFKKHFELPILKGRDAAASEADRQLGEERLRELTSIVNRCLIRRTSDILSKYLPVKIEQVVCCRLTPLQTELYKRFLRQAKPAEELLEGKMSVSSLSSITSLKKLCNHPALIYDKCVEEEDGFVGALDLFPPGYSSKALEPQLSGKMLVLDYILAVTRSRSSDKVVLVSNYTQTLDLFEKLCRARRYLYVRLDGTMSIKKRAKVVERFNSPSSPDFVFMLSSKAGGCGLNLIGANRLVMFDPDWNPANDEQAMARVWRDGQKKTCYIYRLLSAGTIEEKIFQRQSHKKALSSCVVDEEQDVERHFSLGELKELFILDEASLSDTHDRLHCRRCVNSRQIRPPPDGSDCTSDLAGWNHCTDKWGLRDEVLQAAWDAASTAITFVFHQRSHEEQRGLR
* hit, by the source's call; ? = inconclusive; nt = no result given; ! = not confirmed by another sample. Shown are actives, neighbours in structure and some others; about 2% of the full set was active somewhere.

SMILES	XiGFP reactiv	E-sel inducer	rRNA inh HTS	PglD DTNB	RAD52 inh	RAD54 branch
CCCN(C)C[C@@H]1Oc2cc(C#CCC(C)C)ccc2S(=O)(=O)N([C@@H](C)CO)C[C@@H]1C	-0.5	0.4	0.3	1.0	51.1*	2.0
Cc1cc(/C=C(/C#N)c2cccc(F)c2)c(C)n1-c1cccnc1	nt	nt	-34.6*	9.2	-27.9	-4.5
CCCC(=O)Nc1ccc(Cl)c(NC(=S)NC(=O)c2ccco2)c1	0.0	nt	-16.4*	nt	-21.2	nt
CCn1c(=O)c([N+](=O)[O-])c(N2CCN(Cc3ccc4c(c3)OCO4)CC2)c2ccccc21	0.1	3.6	-23.9*	nt	-16.0	nt
CC(=O)Nc1ccc2nc(NC(=O)C(Cl)(Cl)Cl)sc2c1	0.0	nt	-37.1*	nt	-14.2	nt
CCOc1cc(/C=C(\CC(=O)O)c2nc3ccccc3s2)ccc1OCC(=O)Nc1cccc(C(F)(F)F)c1	0.3	-0.1	-11.7	nt	-44.4	-3.6
COC(=O)c1c(C(=O)OC)c(-c2ccc(Cl)c(Cl)c2)n2c1CCC2	nt	nt	-29.4*	nt	-3.6	nt
CNc1nc(Oc2cccc(F)c2)c2sccc2n1	0.1	-0.1	-1.5	3.6	11.6	-0.8
CN(C)C(=O)C[C@@H]1C[C@@H]2c3cc(NC(=O)C4CCOCC4)ccc3O[C@@H]2[C@H](CO)O1	0.2	1.3	3.0	1.6	-6.3	3.3
O=C(c1cnccn1)N1CC(=O)N2[C@H](CO)[C@@H](c3ccc(/C=C/c4ccccc4)cc3)[C@H]2C1	0.1	0.0	-3.6	nt	6.0	nt
NC(=O)C1CC(=O)N(Cc2ccc3c(c2)OCO3)C(=Nc2ccccc2)S1 (stereo unspecified)	nt	nt	-18.0*	6.3	-19.3	-1.6
C[C@@H]1CCCCO[C@@H](CN(C)C(=O)CCC(F)(F)F)[C@@H](C)CN([C@H](C)CO)C(=O)c2cc(NS(C)(=O)=O)ccc2O1	0.0	0.1	1.8	-2.1	-1.2	-11.4
CC(C)(C)C1CCC(C(=O)Nc2ccc(N3CCOCC3)cc2N2CCOCC2)CC1 (stereo unspecified)	-0.1	nt	-20.4*	-0.3	-5.2	-9.9
CO[C@H]1CN(C)C(=O)c2cc(NC(=O)c3ccc(F)cc3)ccc2OC[C@H](C)N(C(=O)c2ccc(F)cc2)C[C@@H]1C	-0.1	-0.2	-3.7	-0.2	-4.7	-7.5
CCOC(=O)c1ccc(N(C(=O)c2ccco2)C(C(=O)NC2CCCCC2)c2ccncc2)cc1 (stereo unspecified)	0.4	35.3*	3.9	-0.7	-19.4	-5.4
N=C1C(c2nc3ccccc3s2)=C(O)CN1NC(=O)c1ccco1	0.0	32.8*	14.3	-2.6	-14.8	-8.0
O=S(=O)(c1ccc(Cl)cc1)N1CCN=C1SCc1cccnc1	0.1	0.0	-3.5	nt	-10.6	nt
COc1ccccc1Cn1c(=S)[nH]c2ccccc2c1=O	0.0	1.5	-28.1*	1.9	2.5	2.7
Cc1noc(C)c1NC(=O)N(C)C[C@H]1Oc2ccc(NS(=O)(=O)c3cccs3)cc2C(=O)N([C@H](C)CO)C[C@@H]1C	0.0	255.2*!	-0.9	4.2	-0.6	0.2
CN(CCO)c1ccc(C=NNc2ccc([N+](=O)[O-])cc2S(=O)(=O)Nc2ccccc2C(=O)O)cc1	-0.1	-0.2	-14.1*	-3.5	-44.1	-4.6
Cc1ccc(S(=O)(=O)N(C)C[C@H]2Oc3ccc(NC(=O)CCC(F)(F)F)cc3CC(=O)N([C@H](C)CO)C[C@H]2C)cc1	-0.8	0.1	-2.6	-2.6	-0.2	0.0
CCN(C(=O)CSc1cc(-c2ccccc2)c2ccc(OC)cc2n1)C1CCS(=O)(=O)C1 (stereo unspecified)	-0.6	0.4	nt	nt	-48.4	nt
COc1ccc(-c2cn3cc(C)ccc3n2)cc1F	-0.1	6.7	-30.6*	-1.3	-9.1	0.3
COc1ccccc1/C=C/C(=O)NC(=S)NCC1CCCO1 (stereo unspecified)	-0.1	-0.1	-25.0*	nt	-16.2	2.9
COc1ccc(C(=O)C2CCCN(Cc3ccc4nonc4c3)C2)c(OC)c1 (stereo unspecified)	-0.3	1.1	-28.1*	-4.7	-24.9	-6.5
SMILES	XiGFP reactiv	E-sel inducer	rRNA inh HTS	PglD DTNB	RAD52 inh	RAD54 branch
O=C(CNc1cccc(Cl)c1)NNC(=S)NCc1ccccc1	0.0	1.6	-24.1*	-2.5	-18.4	-2.0
C[C@@H]1CCCCO[C@@H](CN(C)C(=O)Cc2ccccc2)[C@@H](C)CN([C@@H](C)CO)C(=O)c2cc(N(C)C)ccc2O1	0.0	-0.2	-2.3	1.1	3.7	-0.2
O=C(Nc1ccccc1)N1CCCCN2[C@H](C1)[C@H](c1ccc(-c3ccccc3F)cc1)[C@@H]2CO	0.1	0.1	-11.6	-1.0	-0.9	-1.0
C[C@H](CO)N1C[C@H](C)[C@H](CN(C)C(=O)CC2CC2)Oc2ncc(C#Cc3cccnc3)cc2C1=O	0.0	0.7	8.9	6.4	14.5	4.9
CCOC(=O)C1(Cc2ccccc2C)CCCN(C(=O)c2ccnn2C)C1 (stereo unspecified)	0.0	113.9*	-1.7	5.4	5.2	-0.6
COc1ccc(CN(C)C[C@H]2OCCCC[C@@H](C)Oc3ccc(NS(=O)(=O)c4ccc(F)cc4)cc3C(=O)N([C@@H](C)CO)C[C@@H]2C)cc1	0.2	nt	2.9	-0.7	45.9	8.6
C[C@@H]1CCCCO[C@@H](CN(C)C(=O)c2ccncc2)[C@H](C)CN([C@@H](C)CO)C(=O)c2cc(N(C)C)ccc2O1	0.4	0.0	1.2	-1.8	-39.7	-13.0
COc1ccc2c3c([nH]c2c1)[C@@H](CO)NCC31CCN(C(=O)Nc2ccccc2F)CC1	0.1	-0.3	-0.7	nt	68.5*	nt
COc1ccccc1OCCn1cc(C=O)c2ccccc21	-0.1	?	-2.0	2.7	0.3	-1.8
O=S(=O)(NCC[C@H]1CC[C@@H](NS(=O)(=O)c2ccccc2Cl)[C@@H](CO)O1)c1ccc(F)cc1	0.2	0.6	-2.2	-2.0	-4.5	-7.0
CC(C)(C)c1ccc(NC(=O)N2CCCN(c3ccc([N+](=O)[O-])cn3)CC2)cc1	0.1	76.3*	-33.8	-1.9	-14.9	-10.6
CCN(CC)c1ccc2cc(-c3nnc(-c4ccccc4)o3)c(=O)oc2c1	nt	nt	nt	-5.7	nt	-218.1
C=CCOc1ccc(Br)cc1/C=C1\NC(=S)N(C(C)=O)C1=O	0.2	0.0	-31.8*	1.3	-29.7	-8.2
CC(C)(C)c1ccc(OCCNCc2ccccc2)cc1	-0.1	0.3	0.6	0.2	5.9	9.6
CCn1cc(C(=O)NCc2cccc(C(F)(F)F)c2)c(=O)c2ccc(C)nc21	0.0	-0.1	-22.9*	-1.8	-9.7	8.9
CN(C)c1ccc(C=c2c3ccccc3n3c2c2ccccc2[n+]3C)cc1	-0.2	nt	nt	nt	45.1	nt
CCn1c(=O)c([N+](=O)[O-])c(N2CCSCC2)c2ccccc21	0.1	0.1	-33.5*	3.8	-0.3	-11.8
O=C(Nc1ccn(Cc2c(F)c(F)cc(F)c2F)n1)c1ccc(COc2ccccc2Cl)cc1	nt	nt	-4.0	nt	-16.7	nt

Screening results (PubChem BioAssay)
